Laboratory results from ChEMBL document CHEMBL1806392, “Phytochemical studies on Stemona aphylla: isolation of a new stemofoline alkaloid and six new stemofurans” (2011).
Values after ≈ are worked out from the molar mass of the structure shown.

Tests used:
[1] = molecular target: Acetylcholinesterase (Homo sapiens) (UniProt P22303)
Klebsiella pneumoniae = assay: Antibacterial activity against Klebsiella pneumoniae by broth dilution method; format: functional
How it was run: (§1)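 Broth dilution MIC determination against the bacterium, reported in µg/mL. Gentamicin served as the positive control.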

Staphylococcus aureus [2] = assay: Antibacterial activity against Staphylococcus aureus by broth dilution method; format: functional
How it was run: as §1

Staphylococcus aureus [3] = assay: Antibacterial activity against methicillin-resistant Staphylococcus aureus by broth dilution method; format: functional
How it was run: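 Broth dilution giving an MIC in µg/mL, with gentamicin as the antibacterial positive control. The same series covered E. coli, K. pneumoniae, S. aureus, S. pyogenes and two fungi.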

Escherichia coli = assay: Antibacterial activity against Escherichia coli by broth dilution method; format: functional
How it was run: as §1

Streptococcus pyogenes = assay: Antibacterial activity against Streptococcus pyogenes by broth dilution method; format: functional
How it was run: as §1

Cryptococcus neoformans = assay: Antifungal activity against Cryptococcus neoformans by broth dilution method; format: functional
How it was run: (§2)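 Antifungal MIC determined by broth dilution, reported in µg/mL. Amphotericin B served as the positive control.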

Candida albicans = assay: Antifungal activity against Candida albicans by broth dilution method; format: functional
How it was run: as §2

Sequence of Acetylcholinesterase (Homo sapiens) (P22303 whole entry): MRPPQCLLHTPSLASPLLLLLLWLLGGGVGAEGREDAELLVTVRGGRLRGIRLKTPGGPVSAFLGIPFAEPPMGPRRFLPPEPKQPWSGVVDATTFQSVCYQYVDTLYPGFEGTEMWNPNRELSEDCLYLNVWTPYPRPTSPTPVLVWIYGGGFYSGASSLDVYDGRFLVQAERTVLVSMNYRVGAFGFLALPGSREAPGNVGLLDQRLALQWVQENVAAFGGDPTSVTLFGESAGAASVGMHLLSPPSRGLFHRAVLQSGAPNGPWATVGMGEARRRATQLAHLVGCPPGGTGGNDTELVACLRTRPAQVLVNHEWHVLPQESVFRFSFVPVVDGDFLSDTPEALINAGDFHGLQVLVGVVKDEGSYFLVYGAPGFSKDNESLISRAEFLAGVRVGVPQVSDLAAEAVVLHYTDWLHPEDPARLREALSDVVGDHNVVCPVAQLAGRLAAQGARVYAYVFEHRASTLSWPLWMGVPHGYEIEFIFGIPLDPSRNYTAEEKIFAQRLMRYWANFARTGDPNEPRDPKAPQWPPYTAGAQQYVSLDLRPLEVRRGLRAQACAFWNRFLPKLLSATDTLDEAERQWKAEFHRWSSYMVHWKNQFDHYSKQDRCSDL

| Molecule | MIC [1] [ng] | MIC (Klebsiella pneumoniae) [µg/mL] | MIC (Staphylococcus aureus [2]) [µg/mL] | MIC (Staphylococcus aureus [3]) [µg/mL] | MIC (Escherichia coli) [µg/mL] | MIC (Streptococcus pyogenes) [µg/mL] | MIC (Cryptococcus neoformans) [µg/mL] | MIC (Candida albicans) [µg/mL] |
| --- | --- | --- | --- | --- | --- | --- | --- | --- |
| CC[C@H](O)C[C@@]12[C@@H]3C[C@H]4[C@H]5[C@H](C)[C@@H]([C@@H]6OC(=O)C(C)=C6OC)O[C@]5(O3)[C@@H]1CCN42 | 100 |  |  |  |  |  |  |  |
| CCCC[C@@]12C3CCN1[C@H]1C[C@H]2O[C@@]32O/C(=C3\OC(=O)C(C)=C3OC)[C@@H](C)[C@H]12 | 10 |  |  |  |  |  |  |  |
| COc1cc(-c2cc3c(O)cccc3o2)c(C)c(OC)c1C [STEMOFURAN J] |  | 62.5 (≈ 209 µM) | 62.5 (≈ 209 µM) | 15.6 (≈ 52.3 µM) | 62.5 (≈ 209 µM) | 62.5 (≈ 209 µM) | 7.8 (≈ 26.1 µM) | 31.3 (≈ 105 µM) |
| COc1cc(-c2cc3c(O)cccc3o2)c(C)c(O)c1C [STEMOFURAN E] |  | 62.5 (≈ 220 µM) | 62.5 (≈ 220 µM) | 15.6 (≈ 54.9 µM) | 62.5 (≈ 220 µM) |  | 7.8 (≈ 27.4 µM) | 31.3 (≈ 110 µM) |
| CC/C=C/[C@@]12[C@@H]3C[C@H]4[C@H]5[C@H](C)/C(=C6/OC(=O)C(C)=C6OC)O[C@]5(O3)[C@@H]1CCN42 | 5 |  |  |  |  |  |  |  |
| C[C@@H]1[C@H](O)[C@@H](C)/C=C/C=C/C=C/C=C/C=C/C=C/C=C/[C@H](O[C@@H]2O[C@H](C)[C@@H](O)[C@H](N)[C@@H]2O)C[C@@H]2O[C@](O)(C[C@@H](O)C[C@@H](O)[C@H](O)CC[C@@H](O)C[C@@H](O)CC(=O)O[C@H]1C)C[C@H](O)[C@H]2C(=O)O [AMPHOTERICIN B] |  |  |  |  |  |  | 3.9 (≈ 4.22 µM) | 15.6 (≈ 16.9 µM) |
| GENTAMICIN |  | 11.3 | 22.5 | 45 | 11.3 | 5.6 |  |  |
| COc1cc(O)c(C)c(-c2cc3c(O)cc(OC)cc3o2)c1 [STEMOFURAN M] |  | 62.5 (≈ 208 µM) | 31.3 (≈ 104 µM) | 31.3 (≈ 104 µM) | 125 (≈ 416 µM) | 62.5 (≈ 208 µM) | 31.3 (≈ 104 µM) | 31.3 (≈ 104 µM) |
| COc1cc(OC)c(C)c(-c2cc3c(O)cc(OC)cc3o2)c1 [STEMOFURAN P] |  | 125 (≈ 398 µM) | 31.3 (≈ 99.6 µM) | 62.5 (≈ 199 µM) | 62.5 (≈ 199 µM) |  | 7.8 (≈ 24.8 µM) | 15.6 (≈ 49.6 µM) |
| CC[C@H](O)C[C@@]12[C@@H]3C[C@H]4[C@H]5[C@H](C)/C(=C6\OC(=O)C(C)=C6OC)O[C@]5(O3)[C@@H]1CCN42 | 10 |  |  |  |  |  |  |  |
| CC[C@H](O)C[C@@]12[C@@H]3C[C@H]4[C@H]5[C@H](C)[C@@H]([C@H]6OC(=O)C(C)=C6OC)O[C@]5(O3)[C@@H]1CCN42 | 50 |  |  |  |  |  |  |  |
| CC[C@H](O)C[C@@]12[C@@H]3C[C@H]4[C@H]5[C@H](C)/C(=C6/OC(=O)C(C)=C6OC)O[C@]5(O3)[C@@H]1CCN42 | 10 |  |  |  |  |  |  |  |
